Assay outcomes: PubChem BioAssay, several laboratories
The entries come from a sample that favours hits as a whole.
hDAT+cocaine: changed human dopamine transporter uptake under cocaine IC80. Q01959. LLC-PK1 hDAT cells, [14C]-dopamine uptake with cocaine IC80; actives deviate in either direction. B-score at 10 µM. actives 1.3% (n = 110,000). AID 449768;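 active = Z score or B-score, a plate-position-corrected score, falls beyond the plate's 99.7% confidence bounds, in either direction; inactive = both scores lie inside the 99.7% bounds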
AP complement: alternative pathway complement inhibition, orthogonal assay | Human serum alternative complement pathway, LPS-coated ELISA, C3 deposition; tested in compound mixtures | inhibition, % at 5 µM | actives 0.08% (n = 62,000);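 active = inhibition above 30% in each of the two pooled mixtures holding the compound, so the lower value exceeds 30%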
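Test system: human serum complement alternative pathway, C3 deposition onto LPS / Medium: Mg2+-EGTA GVB++ buffer containing human serum at 1:15 dilution / Probe or stimulus: Plate-bound LPS / Times: 1 h at 37 °C / Signal: ELISA with HRP anti-human C3 antibody, TMB substrate, absorbance 450 nm / Measure: percent inhibition / Repeats: two pool placements per compound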
D1 allo mod: allosteric modulators of human D1 dopamine receptor | P21728 | HEK293 D1, CRE-luciferase, dopamine EC30 potentiation; actives deviate in either direction | B-score at 10 µM | actives 5.9% (n = 58,000) | AID 641;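 active = luminescence count or its row- and column-corrected plate score outside the 99.7% band of the plate's sample wells, on either side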
Target sequence (P21728 whole entry, looked up): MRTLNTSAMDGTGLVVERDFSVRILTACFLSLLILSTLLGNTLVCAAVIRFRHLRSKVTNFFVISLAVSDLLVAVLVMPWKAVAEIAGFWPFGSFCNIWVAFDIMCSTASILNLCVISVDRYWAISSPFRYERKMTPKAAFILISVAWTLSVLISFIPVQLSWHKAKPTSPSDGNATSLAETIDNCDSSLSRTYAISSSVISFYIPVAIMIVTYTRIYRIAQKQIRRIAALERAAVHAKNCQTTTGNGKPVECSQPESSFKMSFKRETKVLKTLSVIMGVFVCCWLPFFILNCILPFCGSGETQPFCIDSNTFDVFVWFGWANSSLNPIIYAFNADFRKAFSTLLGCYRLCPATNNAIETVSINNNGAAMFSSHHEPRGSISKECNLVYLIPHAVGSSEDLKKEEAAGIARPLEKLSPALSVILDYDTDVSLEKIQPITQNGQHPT
WNV NS2B-NS3 inh: inhibitors of West Nile virus NS2B-NS3 protease. P06935. z-score (no concentration beside the values). WNV NS2B-NS3 protease, fluorogenic substrate Ex360/Em465; stronger effect = lower value. AID 577. actives 0.18% (n = 65,000); in the data active = z-score below about -3
D1 PAM confirm: D1 receptor (human) allosteric modulation, confirmed. shares compounds with D1 allo mod. HEK293 D1 CRE-luciferase, dopamine EC30 potentiation; stronger effect = higher value. luminescence at 10 µM. actives 88% (n = 2,200). AID 642;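 active = luminescence in either of two replicates above the same-plate mean plus 3 SD of the low-dose dopamine control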
D1 no dopamine: secondary test of D1 modulators: activity without dopamine; HEK293 D1 CRE-luciferase, luminescence, no dopamine; stronger effect = higher value; shares compounds with D1 allo mod; luminescence at 10 µM; actives 0.8% (n = 1,900); in the data active = luminescence above about 3900
Isoprot counter: alters isoproterenol CRE-luciferase response in HEK293 cells; actives 63% (n = 2,200); luminescence at 10 µM; shares compounds with D1 allo mod; HEK293 D1 CRE-luciferase, isoproterenol EC30 counter-screen; stronger effect = higher value;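 active = luminescence in either replicate above plate mean of wells with a partly effective reference agonist dose plus 3 SD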;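 note: isoproterenol raises cAMP through native beta-adrenoceptor Gs so signal bypasses D1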
A number is an active result; - = inactive; . = no result shown.

SMILES	hDAT+cocaine	AP complement	D1 allo mod	WNV NS2B-NS3 inh	D1 PAM confirm	D1 no dopamine	Isoprot counter
CCc1nc2ccccc2c(C(=O)OCC(=O)NCc2ccco2)c1C	-	-	4.4	-	8196	-	-
COc1c(S(=O)(=O)n2nc(C)cc2C)ccc(Cl)c1Cl	-	-	3.6	-	12296	-	-
CCCCn1c(NC(=O)CC)c(C#N)c2nc3ccccc3nc21	-	-	7.2	-	14868	-	3520
CCOC(=O)C(C)c1nc2ccccc2[nH]c1=O (stereo unspecified)	-	.	.	-	.	.	.
Cc1cc(NS(=O)(=O)c2ccc(NC(=O)COc3ccccc3C(C)C)cc2)no1	-	-	4.1	-	6636	-	-
CCN(CC)CCOc1c(Br)ccc2c1sc1nc3n(c(=O)c12)CCC3	-	-	2.7	-	8312	-	-
Cc1ccc2c(c1)-c1c(ssc1=S)C(C)(C)N2C(=O)CSc1nncn1C	-	-	3.8	-	11288	-	-
COCCN(C(=O)C1CC1)c1nnc(-c2cccc(C)c2)s1	-	-	-	-	.	.	.
Cc1ccc(OC(=O)c2oc3ccc(F)cc3c2C)c(C)c1	-	.	.	.	.	.	.
COCCCNc1nc(-c2ccncc2)nc2ccccc12	-	.	5.7	-	6996	.	3008
Cn1c(N2CCCC2)nc2c1c(=O)n(Cc1ccc(F)cc1)c(=O)n2C	-	-	4.5	-	12452	-	4528
CCOC(=O)c1cc2ccccc2n1CCN(CC)CC	-	.	.	.	.	.	.
COc1ccc(-c2coc3cc(O)cc(O)c3c2=O)cc1	-	-	6.2	-	9820	-	-
c1ccc(C2=Nn3c(nnc3-c3cc(-c4ccccc4)n[nH]3)SC2)cc1	-	-	-	-	.	.	.
Cc1sc2ncnc(SC(C)C#N)c2c1C (stereo unspecified)	-	-	4.9	-	-	-	-
CN(C)C(=O)N1CCC(C(=O)NCc2ccc(F)cc2Cl)CC1	-	-	3.9	-	-	-	-
C[C@@]12CCC=C[C@H]1[C@H](c1ccc(C(F)(F)F)cc1)N(Cc1ccccc1)C2=O	-	.	.	.	.	.	.
CC1=CS(=O)(=O)CC1Sc1ncn[nH]1 (stereo unspecified)	-	.	.	.	.	.	.
Nc1nc(Nc2ccc(Cl)cc2)nc2ccccc12	-	.	.	.	.	.	.
N#Cc1c(NC(=O)CSc2ncnc3sccc23)oc(-c2ccco2)c1-c1ccco1	-	-	.	-	.	.	.
CC1(c2nnc(Cc3ccccc3)o2)CC(c2cccc(Cl)c2)=NO1 (stereo unspecified)	-	.	.	.	.	.	.
C=CCN(CC(=O)NCc1ccccc1)C(=O)c1csnn1	-	-	3	-	-	-	-
CN(C)S(=O)(=O)c1cccc(C(=O)NCc2cccs2)c1	-	.	.	.	.	.	.
COc1ccc(N2CCN(S(=O)(=O)c3ccc4c(c3)CCCC4)CC2)c([N+](=O)[O-])c1	-	.	.	.	.	.	.
Cc1cc(NC(=O)CSc2nc3ccc(Cl)cc3[nH]2)no1	-	.	.	.	.	.	.
Cc1ccc(CNC(=O)C(Cc2ccccc2)NS(=O)(=O)c2cccs2)cc1 (stereo unspecified)	-	.	.	.	.	.	.
COc1ccc(CN2C(=O)c3cccnc3C2Nc2cc(Cl)c(OC)cc2OC)cc1 (stereo unspecified)	-	-	6.5	-	10420	.	3872
CCc1ccc(CN2CCN(C(=O)c3cccc(OC)c3OC)CC2)cc1	-	.	.	.	.	.	.
O=C1c2cccnc2C(Nc2ccccc2)N1Cc1ccco1 (stereo unspecified)	-	.	.	.	.	.	.
COc1ccc(NC(=O)CSc2nnc(C)n2Cc2ccccc2)cc1	-	.	.	.	.	.	.
